This note sets out measurements from ChEMBL document CHEMBL5329210, “Novel piperazine-1,2,3-triazole leads for the potential treatment of pancreatic cancer” (RSC Med Chem, 2023).

Data set [1] in a line: Inhibition of cell growth of human pancreatic cancer cells measured after 72 hrs by CCK8 assay. The data set is classed as functional. Summed up: (§1)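 CCK-8 viability in human pancreatic cancer lines. Compounds were added over 100–0.05 μM 24 h after seeding, alongside a 0.5% DMSO vehicle. After 72 h, CCK-8 was incubated for 1 h at 37 °C. A450 minus A650 was expressed as % of vehicle. IC50 was taken from the dose-response curve. Seeding was 3×10^3/well for MiaPaCa2 and 7×10^3/well for BxPC3 and CFPAC-1. n = 3.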
(In general: Tetrazolium dyes change colour on reduction, which living cells bring about.)

Data set [2] concerns MIA PaCa-2. Nature of the data set: Inhibition of cell growth of human MIA PaCa-2 cells measured after 72 hrs by CCK8 assay. The data set is classed as functional. An outline of the steps: as §1
The test system of data set [3] is HPAC. Nature of the data set: Inhibition of cell growth of human HPAC cells measured after 72 hrs by CCK8 assay. The data set is classed as functional.
In data set [4] the test system is PANC-1. Description: Inhibition of cell growth of human PANC-1 cells measured after 72 hrs by CCK8 assay. Type of data set: functional.
Data set [5] has as its system Capan-2. Nature of the data set: Inhibition of cell growth of human Capan-2 cells measured after 72 hrs by CCK8 assay. The data set is classed as functional.
Data set [6] deals with BXPC-3. Nature of the data set: Inhibition of cell growth of human BXPC-3 cells measured after 72 hrs by CCK8 assay. The data set is classed as functional. Summed up:
as §1

For data set [7], the system named is ASPC1. Description: Inhibition of cell growth of human ASPC1 cells measured after 72 hrs by CCK8 assay. Type of data set: functional.
Data set [8] has as its system HPAC. Description: Inhibition of cell growth of human HPAC cells measured after 72 hrs by MTT assay. Type of data set: functional. An outline of the steps: (§2)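 MTT read-out. Cancer lines were grown in DMEM with 10% FBS, glutamine and antibiotics. MCF10A was grown in DMEM:F12 with 5% horse serum, EGF, hydrocortisone, cholera toxin and insulin. Cells were plated in duplicate at 2500–4000/well, and drug was added 24 h later. After 72 h, absorbance was read at 540 nm. Single-point lines used 25 μM. GI50 is 50% growth inhibition versus untreated control. n = 3.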

In data set [9] the test system is MIA PaCa-2. Nature of the data set: Inhibition of cell growth of human MIA PaCa-2 cells measured after 72 hrs by MTT assay. The data set is classed as functional. An outline of the steps:
as §2

Data set [10] deals with HT-29. Nature of the data set: Inhibition of cell growth of human HT-29 cells measured after 72 hrs by MTT assay. The data set is classed as functional. An outline of the steps:
as §2

Data set [11] has as its system ASPC1. Nature of the data set: Inhibition of cell growth of human ASPC1 cells measured after 72 hrs by MTT assay. Type of data set: functional. An outline of the steps: as §2
A short description of data set [12]: Inhibition of cell growth of human MCF-10A cells measured after 72 hrs by MTT assay. Type of data set: toxicity, cell-based. Summed up:
as §2

Data set [13] concerns BXPC-3. Description: Inhibition of cell growth of human BXPC-3 cells measured after 72 hrs by MTT assay. The data set is classed as functional. Summed up:
as §2

For data set [14], the system named is MCF7. Description: Inhibition of cell growth of human MCF7 cells measured after 72 hrs by MTT assay. The data set is classed as functional. An outline of the steps:
as §2

In data set [15] the test system is BE(2)-C. Description: Inhibition of cell growth of human BE2C cells measured after 72 hrs by MTT assay. The data set is classed as functional. An outline of the steps:
as §2

For data set [16], the system named is A2780. Description: Inhibition of cell growth of human A2780 cells measured after 72 hrs by MTT assay. The data set is classed as functional. Summed up:
as §2

In data set [17] the test system is PANC-1. Nature of the data set: Inhibition of cell growth of human PANC-1 cells measured after 72 hrs by MTT assay. The data set is classed as functional. An outline of the steps: as §2
Data set [18] relates to Capan-2. Description: Inhibition of cell growth of human Capan-2 cells measured after 72 hrs by MTT assay. Type of data set: functional. An outline of the steps:
as §2

The subject of data set [19] is A2780. Nature of the data set: Inhibition of cell growth of human A2780 cells at 25 uM measured after 72 hrs by MTT assay relative to control. The data set is classed as functional. Summed up: as §2
In data set [20] the test system is MIA PaCa-2. Nature of the data set: Inhibition of cell growth of human MIA PaCa-2 cells at 25 uM measured after 72 hrs by MTT assay relative to control. The data set is classed as functional. Summed up:
as §2

In data set [21] the test system is HPAC. Nature of the data set: Inhibition of cell growth of human HPAC cells at 25 uM measured after 72 hrs by MTT assay relative to control. Type of data set: functional. Summed up:
as §2

Data set [22] concerns PANC-1. Nature of the data set: Inhibition of cell growth of human PANC-1 cells at 25 uM measured after 72 hrs by MTT assay relative to control. The data set is classed as functional. Summed up:
as §2

Data set [23] deals with MCF7. Description: Inhibition of cell growth of human MCF7 cells at 25 uM measured after 72 hrs by MTT assay relative to control. The data set is classed as functional. Summed up:
as §2

Data set [24] concerns BXPC-3. Description: Inhibition of cell growth of human BXPC-3 cells at 25 uM measured after 72 hrs by MTT assay relative to control. Type of data set: functional. Summed up: as §2
The subject of data set [25] is BE(2)-C. Description: Inhibition of cell growth of human BE2C cells at 25 uM measured after 72 hrs by MTT assay relative to control. Type of data set: functional. Summed up:
as §2

For data set [26], the system named is ASPC1. Nature of the data set: Inhibition of cell growth of human ASPC1 cells at 25 uM measured after 72 hrs by MTT assay relative to control. The data set is classed as functional. An outline of the steps:
as §2

Data set [27] has as its system Capan-2. Nature of the data set: Inhibition of cell growth of human Capan-2 cells at 25 uM measured after 72 hrs by MTT assay relative to control. The data set is classed as functional. Summed up:
as §2

For data set [28], the system named is HT-29. Description: Inhibition of cell growth of human HT-29 cells at 25 uM measured after 72 hrs by MTT assay relative to control. The data set is classed as functional. Summed up: as §2
The nature of data set [29]: Inhibition of cell growth of human MCF-10A cells at 25 uM measured after 72 hrs by MTT assay relative to control. Type of data set: toxicity, cell-based. An outline of the steps:
as §2

By GI50 is commonly meant the concentration that inhibits growth by half. A lower GI50 goes with more potent growth inhibition. In the case of `O=S(=O)(NCCCNCc1ccc(Cl)cc1)c1cc(C(F)(F)F)cc(C(F)(F)F)c1`, halving of growth in [1] (GI50) required 1.6 µM.

In the data set on MIA PaCa-2 [2], `COc1cccc(-c2cn(CCCN3CCN(S(=O)(=O)c4ccc(NC(C)=O)cc4)CC3)nn2)c1` had a GI50 of approximately 50 µM.

For the compound `Cc1ccc(-c2cn(CCCN3CCN(S(=O)(=O)c4ccc(C(F)(F)F)cc4)CC3)nn2)cc1`, the GI50 was 5 µM in the data set with HPAC [3]; 6.1 µM in the data set on PANC-1 [4]; 5 µM with Capan-2 [5]; 4 µM in the data set with BXPC-3 [6]; 7.3 µM in the data set with ASPC1 [7].

As for `CCc1ccc(-c2cn(CCCN3CCN(S(=O)(=O)c4ccc(C(F)(F)F)cc4)CC3)nn2)cc1`, the GI50 turned out to be 5.8 µM with HPAC [3]; 6.1 µM in the data set with PANC-1 [4]; 6.1 µM in the data set with Capan-2 [5]; 3.7 µM in the data set with BXPC-3 [6]; 8 µM in the data set on ASPC1 [7].

The compound `CC(C)(C)c1ccc(-c2cn(CCCNCCNS(=O)(=O)c3cc(C(F)(F)F)cc(C(F)(F)F)c3)nn2)cc1` registered a GI50 in data set [1] of 1.1 µM.

Regarding `COc1ccc(-c2cn(CCCN3CCN(S(=O)(=O)c4ccc(C(F)(F)F)cc4)CC3)nn2)cc1`, the GI50 in the data set on HPAC [8] turned out to be 16 µM; in the data set on MIA PaCa-2 [9], 7.8 µM; in the data set with HT-29 [10], 8.6 µM; in the data set on ASPC1 [11], 14 µM; in the data set with BXPC-3 [13], 12 µM; with MCF7 [14], 6.1 µM. In addition, the GI50 with BE(2)-C [15] was determined as 6.4 µM; in the data set on A2780 [16] it was 6.2 µM; in the data set on PANC-1 [17], 5.2 µM; in the data set with Capan-2 [18] it was 8.4 µM. This compound also returned a GI50 at 72 h in data set [12] of 4.9 µM.

The term inhibition denotes the relative decrease from the control value, in per cent. A lower inhibition goes with a weak effect. As for `O=S(=O)(c1ccccc1C(F)(F)F)N1CCN(CCCn2cc(-c3ccc(Br)cc3)nn2)CC1`, the inhibition at 25 µM with A2780 [19] is 68%; in the data set with MIA PaCa-2 [20], 70%; in the data set with HPAC [21], 42%; in the data set with PANC-1 [22], 53%; in the data set with MCF7 [23] it was 87%; in the data set with BXPC-3 [24], less than 10%. The inhibition at 25 µM with BE(2)-C [25] is 58%; in the data set on ASPC1 [26], 51%; in the data set on Capan-2 [27] it was 65%; in the data set on HT-29 [28], 92%. Further, the GI50 in the data set with HPAC [8] is more than 50 µM; in the data set on MIA PaCa-2 [9] it was more than 50 µM; in the data set on HT-29 [10], 10 µM; in the data set on ASPC1 [11] it was more than 50 µM; with BXPC-3 [13] it was more than 50 µM; in the data set with MCF7 [14], 9.2 µM. Besides, the GI50 in the data set with BE(2)-C [15] was 38 µM; in the data set on A2780 [16], 14 µM; in the data set with PANC-1 [17], more than 50 µM; with Capan-2 [18], 23 µM. This compound also yielded a GI50 at 72 h in data set [12] of 12 µM. Moreover, the inhibition at 72 h, 25 µM in data set [29] came to 72%.

As for `COc1ccccc1-c1cn(CCCN2CCN(S(=O)(=O)c3ccc(C(F)(F)F)cc3)CC2)nn1`, the GI50 in the data set with HPAC [8] was determined as 0.43 µM; in the data set with MIA PaCa-2 [9], 0.64 µM; in the data set on HT-29 [10], 0.47 µM; in the data set on ASPC1 [11] it was 0.61 µM; with BXPC-3 [13], 0.48 µM; in the data set with MCF7 [14] it was 0.36 µM. Also, the GI50 turned out to be 0.59 µM with BE(2)-C [15], 0.8 µM with A2780 [16], 0.68 µM in the data set on PANC-1 [17] and 0.56 µM with Capan-2 [18]. The compound also showed a 50% growth inhibitory concentration (GI50) at 72 h in data set [12] of 1 µM.
